Laboratory results from ChEMBL document CHEMBL1125793 (J Med Chem, 1991).

What was measured:
Angiotensin II receptor [1] = molecular target: T1, Angiotensin II receptor (Rattus norvegicus, UniProt P29089+P25095+P35351); experiment: Binding affinity against Angiotensin II receptor, from rat adrenal gland; format: tissue-based
T1 sequence (P29089 whole entry): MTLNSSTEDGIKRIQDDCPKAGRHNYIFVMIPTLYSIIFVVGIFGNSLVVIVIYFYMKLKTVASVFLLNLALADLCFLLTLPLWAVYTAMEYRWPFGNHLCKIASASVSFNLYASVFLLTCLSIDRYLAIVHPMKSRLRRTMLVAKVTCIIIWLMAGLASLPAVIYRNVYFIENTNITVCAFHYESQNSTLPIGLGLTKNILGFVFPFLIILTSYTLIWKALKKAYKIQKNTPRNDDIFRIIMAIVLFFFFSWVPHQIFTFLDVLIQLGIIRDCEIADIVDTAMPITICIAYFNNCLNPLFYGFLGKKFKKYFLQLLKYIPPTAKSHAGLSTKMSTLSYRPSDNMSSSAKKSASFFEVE
T1 sequence (P25095 whole entry): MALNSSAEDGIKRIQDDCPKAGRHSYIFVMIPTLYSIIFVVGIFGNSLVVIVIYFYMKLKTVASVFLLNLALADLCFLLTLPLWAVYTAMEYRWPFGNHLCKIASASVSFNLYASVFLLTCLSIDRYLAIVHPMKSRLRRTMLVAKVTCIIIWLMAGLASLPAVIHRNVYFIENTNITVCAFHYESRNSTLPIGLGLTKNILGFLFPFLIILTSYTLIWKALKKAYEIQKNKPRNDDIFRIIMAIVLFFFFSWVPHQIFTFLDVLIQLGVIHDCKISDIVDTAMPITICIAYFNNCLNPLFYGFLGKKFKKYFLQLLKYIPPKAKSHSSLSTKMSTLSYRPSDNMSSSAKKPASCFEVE
T1 sequence (P35351 whole entry): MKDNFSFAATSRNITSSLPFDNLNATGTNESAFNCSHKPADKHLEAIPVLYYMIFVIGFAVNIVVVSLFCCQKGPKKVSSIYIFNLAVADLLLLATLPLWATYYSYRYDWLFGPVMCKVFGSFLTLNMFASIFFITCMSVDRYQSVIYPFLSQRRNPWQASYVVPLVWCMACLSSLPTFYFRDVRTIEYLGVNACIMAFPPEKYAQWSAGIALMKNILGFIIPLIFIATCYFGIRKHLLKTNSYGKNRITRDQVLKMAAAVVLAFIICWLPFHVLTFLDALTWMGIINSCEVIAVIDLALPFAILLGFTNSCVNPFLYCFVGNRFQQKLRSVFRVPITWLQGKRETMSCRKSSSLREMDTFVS

Angiotensin II receptor [2] = molecular target: T1, Angiotensin II receptor; experiment: Binding affinity for rat brain Angiotensin II receptor
[3] = molecular target: T2, Angiotensin II receptor (Rattus norvegicus) (UniProt P29089+P25095+P35351); experiment: Inhibitory activity against Angiotensin II receptor, from rat adrenal gland at a concentration of 10 uM; format: tissue-based
Outline: (§1)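 Displacement of 125I-Ang II ([…]) from rat adrenal membrane fraction, with test agent at a single 10 μM. Buffer was Tris-HCl, NaCl, 5 mM DTT and BSA; incubation 30 min at 22–25 °C in duplicate.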

[4] = molecular target: T2, Angiotensin II receptor (Rattus norvegicus); experiment: Inhibitory activity against angiotensin II receptor at a concentration of 10 uM in rat; outline: as §1

Row | IC50 (Angiotensin II receptor [1]) [nM] | SMILES | other results
1 | 370 | COc1ccc(Cn2cnc3c2CC(CO)N(C(=O)C(c2ccccc2)c2ccccc2)C3)cc1C (stereo unspecified) | IC50 (Angiotensin II receptor [2]): 130 nM
2 | 150 | Cc1cccc(Cn2cnc3c2C[C@@H](C(=O)O)N(C(=O)C(c2ccccc2)c2ccccc2)C3)c1 | IC50 (Angiotensin II receptor [2]): 1600 nM
3 | 190 | O=C(O)[C@@H]1Cc2c(ncn2Cc2ccc(C(F)(F)F)cc2)CN1C(=O)C(c1ccccc1)c1ccccc1 | IC50 (Angiotensin II receptor [2]): 800 nM
4 | 34 | Cc1cc(Cn2cnc3c2C[C@@H](C(=O)O)N(C(=O)C(c2ccccc2)c2ccccc2)C3)ccc1N(C)C | IC50 (Angiotensin II receptor [2]): 210 nM
5 | 700 | O=C(O)[C@@H]1Cc2c(ncn2CCCc2ccccc2)CN1C(=O)C(c1ccccc1)c1ccccc1 | IC50 (Angiotensin II receptor [2]): 400 nM
6 | – | NC(=O)C1Cc2c(ncn2Cc2ccccc2)CN1C(=O)Nc1ccccc1 (stereo unspecified) | inhibition [3]: 14%
7 | – | O=C(O)C1Cc2c(ncn2Cc2ccccc2)CN1C(=O)c1ccccc1 (stereo unspecified) | inhibition [3]: 12%
8 | – | CC(=O)N1Cc2ncn(Cc3ccccc3)c2CC1C(=O)O (stereo unspecified) | inhibition [3]: 4%
9 | 6800 | O=C(O)C1Cc2c(ncn2Cc2ccccc2)CN1C(=O)C(c1ccc(Cl)cc1)c1ccc(Cl)cc1 (stereo unspecified) | IC50 (Angiotensin II receptor [2]): 8200 nM
10 | – | COc1ccc(Cn2cnc3c2C[C@@H](C(=O)O)N(C(=O)C2c4ccccc4-c4ccccc42)C3)cc1C | inhibition [4]: 27%
11 | 8000 | O=C(O)C1Cc2c(ncn2Cc2ccccc2)CN1C(=O)C1c2ccccc2-c2ccccc21 (stereo unspecified) | IC50 (Angiotensin II receptor [2]): 19000 nM
12 | – | O=C(O)C1Cc2ncn(Cc3ccccc3)c2CN1C(=O)Nc1ccccc1 (stereo unspecified) | inhibition [3]: 24%
13 | 130 | O=C(O)[C@@H]1Cc2c(ncn2CCC23CC4CC(CC(C4)C2)C3)CN1C(=O)C(c1ccccc1)c1ccccc1 | IC50 (Angiotensin II receptor [2]): 170 nM
14 | 71 | O=C(O)C1Cc2c(ncn2Cc2ccccc2)CN1C(=O)C(c1ccccc1)C1CCCC1 (stereo unspecified) | –
15 | 85 | COc1ccc(Cn2cnc3c2C[C@@H](C(=O)O)N(C(=O)C(c2ccccc2)C2CCCCC2)C3)cc1C (stereo partly specified) | –
16 | 97 | Cc1cc(Cn2cnc3c2C[C@H](C(=O)O)N(C(=O)C(c2ccccc2)c2ccccc2)C3)ccc1N(C)C.O | –

Row | IC50 (Angiotensin II receptor [1]) [nM] | SMILES | other results
17 | 720 | COc1ccc(C)cc1Cn1cnc2c1C[C@@H](C(=O)O)N(C(=O)C(c1ccccc1)c1ccccc1)C2 | –
18 | 1200 | O=C(O)[C@@H]1Cc2c(ncn2Cc2cccc(Cl)c2)CN1C(=O)C(c1ccccc1)c1ccccc1 | –
19 | 2000 | COc1ccc(C(C(=O)N2Cc3ncn(Cc4ccc(OC)c(C)c4)c3C[C@H]2C(=O)O)c2ccc(OC)cc2)cc1 | –
20 | 28000 | COc1ccc(Cn2cnc3c2C[C@@H](C(=O)O)N(C(=O)CC24CC5CC(CC(C5)C2)C4)C3)cc1C | –
21 | 21000 | CC(C)NC(=O)N1Cc2ncn(Cc3ccccc3)c2CC1C(=O)O (stereo unspecified) | –
22 | 120 | O=C(O)[C@@H]1Cc2c(ncn2Cc2cccnc2)CN1C(=O)C(c1ccccc1)c1ccccc1 | –
23 | 1300 | Cc1ccc(C(C(=O)N2Cc3ncn(Cc4ccccc4)c3CC2C(=O)O)c2ccc(C)cc2)cc1 (stereo unspecified) | –
24 | 610 | O=C(O)[C@@H]1Cc2c(ncn2Cc2ccc([N+](=O)[O-])cc2)CN1C(=O)C(c1ccccc1)c1ccccc1 | –
25 | 67 | COc1ccc(Cn2cnc3c2C[C@@H](C(=O)O)N(C(=O)C(c2ccccc2)C2CCCC2)C3)cc1C (stereo partly specified) | –
26 | 4000 | O=C(O)C1Cc2c(ncn2Cc2ccccc2)CN1C(=O)COc1ccccc1 (stereo unspecified) | –
27 | 89 | CC(=O)Nc1ccc(Cn2cnc3c2C[C@@H](C(=O)O)N(C(=O)C(c2ccccc2)c2ccccc2)C3)cc1C | –
28 | 4200 | COc1ccc(Cn2cnc3c2C[C@@H](C(=O)O)N(C(=O)CC(c2ccccc2)c2ccccc2)C3)cc1C | –
29 | 740 | O=C(O)C1Cc2c(ncn2Cc2ccccc2)CN1C(=O)Cc1ccccc1 (stereo in doubt; 14a) | –
30 | 44 | CNC(=O)Nc1ccc(Cn2cnc3c2C[C@@H](C(=O)O)N(C(=O)C(c2ccccc2)c2ccccc2)C3)cc1C | –
31 | 560 | COc1ccc(Cn2cnc3c2C[C@@H](C(=O)O)N(C(=O)C(C)c2ccccc2)C3)cc1C (stereo partly specified) | –
32 | 440 | O=C(O)C1Cc2c(ncn2Cc2ccccc2)CN1C(=O)C(c1ccccc1)c1ccccc1 (stereo in doubt; 18a) | IC50 (Angiotensin II receptor [2]): 3800 nM
